# PAFAH1B2 inh = blocks human PAF acetylhydrolase 1b catalytic subunit 2; recombinant PAFAH1B2, FP-rhodamine activity probe, fluorescence polarization; inhibition, % at 3.39 µM; 1.2% of 340,000 active; AID 492953;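 active = inhibition above the mean of all tested compounds plus 3 SD, cut at about 24% in these data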;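 also: 0% = enzyme with DMSO and 100% = wells lacking PAFAH1B2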
# ASAP1 inh = ASAP1 ArfGAP inhibition. Q9ULH1. ASAP1-stimulated ARF1 GTP hydrolysis, GDP FP detection. inhibition, % at 16.5 µM. 0.19% of 360,000 active. AID 624377; in the data active = inhibition above about 25%;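 also: 0% = vehicle with enzyme and substrate and 100% = no enzyme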
# Target sequence (Q9ULH1 325-724 limits assumed): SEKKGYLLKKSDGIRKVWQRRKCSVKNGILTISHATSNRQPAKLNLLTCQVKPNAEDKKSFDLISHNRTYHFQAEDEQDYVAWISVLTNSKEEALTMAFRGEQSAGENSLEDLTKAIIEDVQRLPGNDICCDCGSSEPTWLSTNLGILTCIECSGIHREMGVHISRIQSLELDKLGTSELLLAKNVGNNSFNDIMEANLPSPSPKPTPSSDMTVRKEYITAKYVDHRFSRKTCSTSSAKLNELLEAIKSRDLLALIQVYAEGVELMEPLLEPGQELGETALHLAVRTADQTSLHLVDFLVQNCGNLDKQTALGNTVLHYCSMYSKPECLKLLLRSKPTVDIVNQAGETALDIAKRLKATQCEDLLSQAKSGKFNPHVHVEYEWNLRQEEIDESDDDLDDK
# PAFAH2 inh = inhibitors of human PAFAH2 | Q99487 | recombinant PAFAH2, FP-rhodamine activity probe, fluorescence polarization | inhibition, % at 3.39 µM | 0.99% of 340,000 active | AID 492956;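 active = inhibition above the mean over all tested compounds plus 3 SD, cut at about 30% in these data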;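 also: inhibitors block probe labeling of enzyme so polarization drops; 0% = enzyme with DMSO and 100% = wells lacking PAFAH2 protein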
# pPAFAH FP inh = inhibitors of human plasma PAF acetylhydrolase (pPAFAH); recombinant pPAFAH, FP-rhodamine probe fluorescence polarization; AID 463082; inhibition, % at 3.39 µM; 1.5% of 330,000 active;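 active = inhibition above the mean inhibition across the screen plus 3 SD, cut at about 25% in these data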;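 also: inhibitors block binding of the rhodamine activity-based probe so polarization drops; 0% = enzyme with DMSO and 100% = wells lacking pPAFAH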
# ARFGAP1 inhibitor = rat ARFGAP1 inhibition; Q62848; Arfgap1-stimulated ARF1 GTP hydrolysis, GDP FP detection; inhibition, % at 16.5 µM; 0.26% of 360,000 active;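 active = inhibition above a per-plate limit, mean inhibition of low control wells plus 3 SD, cut at about 25% in these data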;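 also: 0% = DMSO wells with enzyme and 100% = wells lacking Arfgap1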
#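 Material: truncated rat Arfgap1 GAP domain; Incubation: compound-enzyme preincubation 20 min, reaction 120 min, detection 60 min, 25 °C; Read-out: percent inhibition of Arfgap1-stimulated GTP hydrolysis; Technique: FP, GDP Alexa 633 tracer displaced from anti-GDP antibody, 620/688 nm; Controls: No-Arfgap1 wells (100%) versus DMSO full-reaction wells (0%); Replication: single well per compound.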
# PAFAH1B3 inh = inhibitors of human PAFAH1B3. recombinant PAFAH1B3, FP-rhodamine probe, fluorescence polarization. inhibition, % at 3.39 µM. 0.28% of 340,000 active. AID 492972;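 active = inhibition above the screen-wide average of all tested compounds plus 3 SD, cut at about 25% in these data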;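 also: 0% = enzyme with DMSO only and 100% = wells lacking PAFAH1B3 protein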
# Target sequence (Q15102 whole entry, looked up): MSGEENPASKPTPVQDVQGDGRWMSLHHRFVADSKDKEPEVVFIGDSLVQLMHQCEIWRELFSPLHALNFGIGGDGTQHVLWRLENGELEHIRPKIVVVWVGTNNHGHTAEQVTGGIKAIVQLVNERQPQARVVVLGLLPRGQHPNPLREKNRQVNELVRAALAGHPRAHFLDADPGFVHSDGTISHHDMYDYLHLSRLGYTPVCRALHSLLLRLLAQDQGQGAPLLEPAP
# Numbers without * were called inactive; . = no result given; ! = a repeat was not active. Compounds with a hit are over-represented: about 2.7% of the library has one in this group of screens.
SMILES,PAFAH1B2 inh,ASAP1 inh,PAFAH2 inh,pPAFAH FP inh,ARFGAP1 inhibitor,PAFAH1B3 inh
Cc1cc(C)cc(Nc2ccc(C(=O)O)cc2N)c1,6,5,17,18,-5,12
CC(CNS(=O)(=O)c1ccc2c(c1)NC(=O)CCS2)c1ccccc1 (stereo not drawn),39*,1,-2,27*,-3,0
Cc1ccc(S(=O)(=O)N2[C@@H](c3ccc(Br)cc3)C(C(=O)O)=CC[C@H]2c2ccc3c(c2)OCO3)cc1,72*,4,-2,7,-2,7
Cc1ccc(CS(=O)(=O)CCC(=O)NCCc2ccccc2)cc1,7,8,3,25*,4,1
O=C(O/N=C1/CCSc2ccccc21)c1ccccc1,18,-7,41*,0,5,4
O=C1c2ccccc2C(c2nnnn2Cc2ccccc2)N1Cc1cccc(F)c1 (stereo not drawn),.,1,.,.,3,.
Oc1c(Br)cc(Br)cc1/C=N/Nc1ccc(Cl)nn1,9,10,29,4,-5,7
O=C(NCCO)Nc1ccc2nc(-c3ccco3)c(-c3ccco3)nc2c1,.,.,.,72*,.,.
O=C(CSc1nnc(CNC(=O)c2cccs2)o1)Nc1cccc(F)c1,7,-2,2,0,-2,4
CC1(C)COC(Cc2ccccc2)=N1,.,9,.,.,0,.
CN(C)CCCNC(=O)c1c(N)[nH]c(C(=O)c2ccc(Br)cc2)c1-c1ccc(Br)cc1,.,-1,.,.,-4,.
O=C1CCCC2=C1[C@@]1(O[C@H]3C=CC=CN23)C(=O)N(c2ccccc2)c2ccccc21,.,-8,.,.,6,.
COC(=O)C[C@H]1C[C@H]2c3cc(NS(=O)(=O)c4ccc(OC)cc4)ccc3O[C@H]2[C@H](CO)O1,.,-3,.,.,-5,.
Cc1ccc(S(=O)(=O)CCC(=O)Oc2ccc(-c3nnco3)cc2)cc1,5,-4,-6,29*,6,1
CC(C)CNC(=O)COC(=O)c1ccc([N+](=O)[O-])cc1Cl,3,0,15,29*,2,4
O=C(CNC(=O)c1cccc(Br)c1)N/N=C/c1cc(Br)cc(Br)c1O,31*,-23,11,13,-2,7
Nc1ccc(N2CCN(C(=O)c3cccs3)CC2)cc1,1,-7,8,32*,-10,4
COc1ccc(-c2ncn(CCc3ccccc3OC)c2CC(C)C)cc1,.,-1,.,.,-23,.
O=C(N[C@@H](Cc1cccnc1)C(=O)N1CCC[C@H]1C(=O)NCCc1ccccc1Cl)c1ccccc1,.,-5,.,.,7,.
CCCn1c(SCC(N)=O)nc2c(c1=O)C1(CCCC1)Cc1ccccc1-2,24,12,-8,8,12,4
N#Cc1c(N(CCO)CCO)nc(N)c2c(N)nc3c(c12)CC(=O)N3Cc1cccs1,8,.,12,26*,.,12
COc1cc(Cl)cc(C(c2c(C(=O)O)[nH]c3ccccc23)c2c(C(=O)O)[nH]c3ccccc23)c1O,83*,-1,8,12,-4,15
N#CC1=C(N)Oc2cc(N)ccc2C1c1ccc(F)cc1F (stereo not drawn),5,3,2,27*,-5,3
O=C(Cc1nnc(NC(=O)c2ccccc2)s1)N/N=C\c1ccc(O)c(O)c1,3,3,16,27*,11,12
COc1ccccc1NC(=O)COC(=O)c1ccc(S(=O)(=O)NCc2ccco2)cc1,-5,0,1,22,-15,0
SMILES,PAFAH1B2 inh,ASAP1 inh,PAFAH2 inh,pPAFAH FP inh,ARFGAP1 inhibitor,PAFAH1B3 inh
O=S(=O)(NCc1ccc(Cl)c(Cl)c1)c1cc(Cl)ccc1N1CC[C@@H](O)C1,.,2,.,.,16,.
Cc1ccc(S(=O)(=O)Nc2ccc(Cl)cc2C(=O)c2ccc(F)cc2)cc1,43*,-7,5,5,8,5
Cc1ccc(NS(=O)(=O)c2ccc(NC(=O)c3ccccc3C(=O)O)cc2)c(C)c1,11,1,4,34*,-6,4
CN(C(=O)COC(=O)C1=COCCO1)C1(C#N)CCCCC1,2,-6,9,1,-7,-2
O=C1SC(SCc2ccccc2Cl)=N/C1=C\c1ccc(C(=O)O)cc1,28*,-14,62*,4,-4,6
COC(=O)CCC[C@H](C)[C@@H](NS(=O)(=O)c1ccc(C)cc1)C(C)(C)C,.,2,.,.,-1,.
COCc1[nH]nc2c1C(c1ccc(C)cc1)NC2=O (stereo not drawn),.,6,.,.,5,.
Cc1ccc(NS(=O)(=O)c2ccc(C(=O)NCc3ccncc3)cc2)cc1,7,0,4,26*,-1,2
Cc1nc2cc(NCc3ccc(Cl)cc3)ccc2n1C,28*,13,-2,1,13,-2
NS(=O)(=O)c1ccc(NC(=O)C2(c3ccccc3)CCCC2)cc1,27*,-10,0,0,8,10
CC(CNC(=O)[C@@H](Cc1ccccc1)NC(=O)[C@H]1O[C@@H](n2cnc3c(=O)[nH]c(N)nc32)[C@H](O)[C@@H]1O)c1ccccc1 (stereo partly drawn),.,-6,.,.,-5,.
Cc1cc2c(nc1C)CCCN2S(=O)(=O)c1c(C)noc1C,.,-5,.,.,5,.
COc1ccc(C(O)c2ncc(-c3ccccc3OC)[nH]2)cc1F (stereo not drawn),.,13,.,.,-5,.
CCCCNC(=O)Oc1cc(CCl)on1,.,.,.,2,.,.
COc1cc(C2C(C#N)=C(N)Oc3c2ccc2ccccc32)ccc1OCC(=O)Nc1cccc(C)c1 (stereo not drawn),-18,14,-39,33*,13,-18
Nc1nc2c(ncn2[C@@H]2O[C@H](C(=O)N[C@@H](Cc3ccccc3)C(=O)NCC3CCCCC3)[C@@H](O)[C@H]2O)c(=O)[nH]1,.,-3,.,.,-2,.
O=C(/C=C/c1ccc(OC(F)F)cc1)OCC(=O)N1CCc2ccccc21,1,-4,5,1,-7,4
COc1ccc(CNc2cc(C)ccn2)cc1,1,-2,6,1,4,2
O=C(COc1ccc(S(=O)(=O)Nc2ccccc2)cc1)NCc1ccncc1,5,2,7,27*,-5,5

# Screening results from PubChem.
